Source: ChEMBL document CHEMBL3286091, “Novel N-linked aminopiperidine-based gyrase inhibitors with improved hERG and in vivo efficacy against Mycobacterium tuberculosis” (J Med Chem, 2014)
Values after ≈ are worked out from the molar mass of the structure shown. Active and inactive are the calls of the source. The rule behind the calls is not given here.

Tests used:
[1] = tested on: Mycobacterium tuberculosis; test: Antimycobacterial activity against wild-type Mycobacterium tuberculosis H37Rv ATCC 27294 after 16 to 18 days by BACTEC 7H12B microdilution method; format: functional
[2] = biological target: DNA gyrase subunit A/DNA gyrase subunit B (Mycobacterium tuberculosis (strain ATCC 25618 / H37Rv), UniProt P9WG45+P9WG47); test: Inhibition of Mycobacterium tuberculosis H37Rv DNA gyrase holoenzyme-mediated supercoiling of pBR322 DNA after 90 mins by agarose gel electrophoresis
[3] = Octanol-sodium phosphate buffer partition coefficient, log D of the compound at 10 mM at pH 7.4 by shake-flask method; format: physicochemical
DNA gyrase subunit B = DNA gyrase subunit B (Mycobacterium smegmatis, UniProt P0C559); test: Inhibition of Mycobacterium smegmatis DNA gyrase-B ATPase activity; set-up: species or system Mycolicibacterium smegmatis
[4] = Apparent permeability from basolateral to apical side in human Caco2 cells; format: ADME, cell-based; conditions: Caco-2
[5] = Apparent permeability from apical to basolateral side in human Caco2 cells; format: ADME, cell-based; conditions: Caco-2
[6] = biological target: Voltage-gated inwardly rectifying potassium channel KCNH2 (Homo sapiens, UniProt Q12809); test: Inhibition of human ERG by patch clamp electrophysiological analysis
[7] = tested on: Mycobacterium tuberculosis; test: Antimycobacterial activity against Mycobacterium tuberculosis infected in aminobenzotriazole-pretreated BALB/c mouse chronic tuberculosis model assessed as reduction in log10CFU at 40 to 80 mg/kg, po bid for 20 days; format: functional; conditions: dose mg/kg 40-80
Method in brief: (§1)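 Aerosol-infected BALB/c mice in BSL3, three per group. Treatment began 3 days (acute) or 4 weeks (chronic) after infection. ABT 100 mg/kg po in water was given 2 h before oral gavage of compound in 5% dextrose (pH 4−5 with acetic acid), 10 mL/kg, twice daily at 8 h intervals. Courses were 20 days (7 days/week) or 8 weeks (6 days/week). Lung homogenates were plated on 7H11 for cfu.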

[8] = Clearance in rat at 40 mg/kg, po and 5 mg/kg, iv by LC-MS/MS analysis; format: ADME, organism-based; conditions: in vivo
Method in brief: (§2)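 Rats were dosed with the 5% dextrose (pH 4−5) formulation, 5 mg/kg iv and 40 mg/kg po. Plasma was precipitated with acetonitrile and analysed by LC−MS/MS with a carbamazepine internal standard. Parameters were derived by noncompartmental analysis.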

Mus musculus [9] = test: fT>MIC in BALB/c mouse infected with Mycobacterium tuberculosis at 20 mg/kg, po
Method in brief: (§3)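 PK was measured in infected, ABT-pretreated mice during efficacy dosing (oral, 5% dextrose pH 4−5) on day 18 or 19. Saphenous blood was taken at 5, 15 and 30 min and 1, 2, 4 and 6 h. Plasma was precipitated with acetonitrile and analysed by LC−MS/MS. AUC came from noncompartmental analysis; free AUC/MIC and %free T>MIC used the unbound fraction and MIC.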

[10] = Oral bioavailability in rat at 40 mg/kg by LC-MS/MS analysis; format: ADME, organism-based; conditions: in vivo; method in brief: as §2
[11] = Fraction unbound in aminobenzotriazole-pretreated BALB/c mouse plasma infected with Mycobacterium tuberculosis by LC-MS/MS analysis; format: ADME, cell-free
[12] = Ratio of fAUC in aminobenzotriazole-pretreated Mycobacterium tuberculosis infected BALB/c mouse at 20 mg/kg, po to MIC for wild-type Mycobacterium tuberculosis H37Rv ATCC 27294; method in brief: as §3
[13] = tested on: Mycobacterium tuberculosis; test: Antimycobacterial activity against Mycobacterium tuberculosis infected in aminobenzotriazole-pretreated BALB/c mouse chronic tuberculosis model assessed as reduction in log10CFU at 40 to 80 mg/kg, po bid for 8 weeks; format: functional, organism-based; method in brief: as §1
[14] = tested on: Mycobacterium tuberculosis; test: Antimycobacterial activity against Mycobacterium tuberculosis infected in aminobenzotriazole-pretreated BALB/c mouse acute tuberculosis model assessed as reduction in bacterial burden at 20 mg/kg, po bid for 20 days; format: functional, organism-based; set-up: dose 20 mg/kg; method in brief: as §1
[15] = tested on: Mycobacterium tuberculosis; test: Antimycobacterial activity against Mycobacterium tuberculosis clinical isolates after 2 to 4 weeks by BACTEC 460 radiometric assay; format: functional
[16] = tested on: Mycobacterium tuberculosis; test: Bactericidal activity against Mycobacterium tuberculosis H37Rv after 10 days by time kill assay; format: functional, organism-based
Method in brief: (§4)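 Time-kill in 7H9 broth with 0.2% glycerol, 0.05% Tween 80 and 10% ADC. Serial 2-fold dilutions were added to ~3 × 10^7 cfu/mL H37Rv at 37 °C. Aliquots were plated on 7H11 at days 0, 3, 7 and 10, and plates were incubated up to 28 days at 37 °C, 5% CO2, humidified. Results are given as log10 cfu per concentration.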

[17] = tested on: Mycobacterium tuberculosis; test: Antimycobacterial activity against Mycobacterium tuberculosis infected in aminobenzotriazole-pretreated BALB/c mouse acute tuberculosis model assessed as reduction in bacterial burden at 80 to 160 mg/kg, po bid for 20 days; format: functional, organism-based; method in brief: as §1
[18] = tested on: Mycobacterium tuberculosis; test: Bactericidal activity against Mycobacterium tuberculosis H37Rv assessed as reduction in log10CFU at 0.01 to 2 ug/ml after 10 days by time kill assay; format: functional; method in brief: as §4
[19] = Ratio of fAUC in aminobenzotriazole-pretreated Mycobacterium tuberculosis infected BALB/c mouse at 80 mg/kg, po to MIC for wild-type Mycobacterium tuberculosis H37Rv ATCC 27294; method in brief: as §3
[20] = tested on: Mycobacterium tuberculosis; test: Bactericidal activity against Mycobacterium tuberculosis H37Rv at 0.01 to 2 ug/ml by time kill assay; format: functional, organism-based; conditions: TDE = time-dependent effect; method in brief: as §4
Mus musculus [21] = test: fT>MIC in BALB/c mouse infected with Mycobacterium tuberculosis at 80 mg/kg, po; method in brief: as §3
[22] = tested on: Mycobacterium tuberculosis; test: Bactericidal activity against Mycobacterium tuberculosis infected in human THP1 cells at 1 ug/ml for 7 days; format: functional, THP-1
Method in brief: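 Adherent THP-1 macrophages infected with Mtb were exposed to compound at 1 μg/mL for 7 days at 37 °C. Kill was expressed as log reduction versus the untreated control.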

Sequence of DNA gyrase subunit A/DNA gyrase subunit B (P9WG45 whole entry): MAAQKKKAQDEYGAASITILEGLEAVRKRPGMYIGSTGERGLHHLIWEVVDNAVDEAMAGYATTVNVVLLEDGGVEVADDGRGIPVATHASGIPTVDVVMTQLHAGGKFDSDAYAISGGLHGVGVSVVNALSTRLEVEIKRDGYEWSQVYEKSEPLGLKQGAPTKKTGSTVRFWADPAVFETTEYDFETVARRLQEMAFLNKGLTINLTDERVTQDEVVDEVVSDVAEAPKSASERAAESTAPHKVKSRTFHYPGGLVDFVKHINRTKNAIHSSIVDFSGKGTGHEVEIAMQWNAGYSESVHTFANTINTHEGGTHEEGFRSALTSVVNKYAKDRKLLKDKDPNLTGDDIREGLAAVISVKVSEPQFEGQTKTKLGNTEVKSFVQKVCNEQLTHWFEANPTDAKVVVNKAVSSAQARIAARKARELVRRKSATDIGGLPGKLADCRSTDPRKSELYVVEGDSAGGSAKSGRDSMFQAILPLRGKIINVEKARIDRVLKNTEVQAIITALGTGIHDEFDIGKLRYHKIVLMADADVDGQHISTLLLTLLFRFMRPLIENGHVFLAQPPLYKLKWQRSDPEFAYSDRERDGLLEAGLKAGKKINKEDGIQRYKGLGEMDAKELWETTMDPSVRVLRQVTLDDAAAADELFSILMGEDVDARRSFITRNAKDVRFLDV
Sequence of DNA gyrase subunit A/DNA gyrase subunit B (P9WG47 whole entry): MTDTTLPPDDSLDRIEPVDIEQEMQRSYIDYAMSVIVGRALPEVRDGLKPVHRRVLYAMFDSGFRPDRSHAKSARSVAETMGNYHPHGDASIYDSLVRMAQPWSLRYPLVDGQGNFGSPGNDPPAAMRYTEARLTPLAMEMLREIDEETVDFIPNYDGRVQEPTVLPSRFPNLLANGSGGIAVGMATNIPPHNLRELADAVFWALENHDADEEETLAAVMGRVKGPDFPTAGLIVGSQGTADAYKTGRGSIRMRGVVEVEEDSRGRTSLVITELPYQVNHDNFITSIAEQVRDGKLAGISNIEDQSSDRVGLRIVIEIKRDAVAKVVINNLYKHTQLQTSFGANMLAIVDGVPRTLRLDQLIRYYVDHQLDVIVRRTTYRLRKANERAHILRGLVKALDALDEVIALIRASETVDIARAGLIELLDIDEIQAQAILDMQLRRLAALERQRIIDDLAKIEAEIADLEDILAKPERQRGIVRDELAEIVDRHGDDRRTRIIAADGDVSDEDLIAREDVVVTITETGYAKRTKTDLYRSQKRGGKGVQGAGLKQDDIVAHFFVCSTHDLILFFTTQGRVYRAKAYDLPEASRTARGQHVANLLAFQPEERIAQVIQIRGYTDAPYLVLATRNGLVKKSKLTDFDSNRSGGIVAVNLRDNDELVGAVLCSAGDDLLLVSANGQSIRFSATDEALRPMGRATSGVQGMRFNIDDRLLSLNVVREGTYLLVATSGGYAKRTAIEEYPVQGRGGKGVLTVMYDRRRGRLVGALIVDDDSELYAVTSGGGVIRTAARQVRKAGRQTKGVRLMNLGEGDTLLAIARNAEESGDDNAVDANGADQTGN
Sequence of DNA gyrase subunit B (P0C559 whole entry): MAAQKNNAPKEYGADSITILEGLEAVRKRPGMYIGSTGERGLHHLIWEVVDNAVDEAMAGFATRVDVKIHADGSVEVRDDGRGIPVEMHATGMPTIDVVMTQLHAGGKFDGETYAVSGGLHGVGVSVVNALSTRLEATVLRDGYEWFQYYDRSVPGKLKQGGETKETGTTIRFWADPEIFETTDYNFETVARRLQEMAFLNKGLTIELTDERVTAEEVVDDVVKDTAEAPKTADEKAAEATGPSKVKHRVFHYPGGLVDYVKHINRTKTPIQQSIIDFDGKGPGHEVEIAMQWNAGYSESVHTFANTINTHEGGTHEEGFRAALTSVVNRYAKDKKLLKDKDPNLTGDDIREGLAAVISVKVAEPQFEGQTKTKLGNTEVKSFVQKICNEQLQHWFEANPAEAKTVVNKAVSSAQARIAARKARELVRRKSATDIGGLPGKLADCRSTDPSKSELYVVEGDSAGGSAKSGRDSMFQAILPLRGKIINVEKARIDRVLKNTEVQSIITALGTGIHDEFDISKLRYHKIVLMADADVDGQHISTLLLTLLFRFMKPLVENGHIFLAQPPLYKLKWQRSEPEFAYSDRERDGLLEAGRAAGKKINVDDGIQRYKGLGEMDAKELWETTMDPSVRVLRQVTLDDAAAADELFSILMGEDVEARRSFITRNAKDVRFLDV
Sequence of Voltage-gated inwardly rectifying potassium channel KCNH2 (Q12809 whole entry): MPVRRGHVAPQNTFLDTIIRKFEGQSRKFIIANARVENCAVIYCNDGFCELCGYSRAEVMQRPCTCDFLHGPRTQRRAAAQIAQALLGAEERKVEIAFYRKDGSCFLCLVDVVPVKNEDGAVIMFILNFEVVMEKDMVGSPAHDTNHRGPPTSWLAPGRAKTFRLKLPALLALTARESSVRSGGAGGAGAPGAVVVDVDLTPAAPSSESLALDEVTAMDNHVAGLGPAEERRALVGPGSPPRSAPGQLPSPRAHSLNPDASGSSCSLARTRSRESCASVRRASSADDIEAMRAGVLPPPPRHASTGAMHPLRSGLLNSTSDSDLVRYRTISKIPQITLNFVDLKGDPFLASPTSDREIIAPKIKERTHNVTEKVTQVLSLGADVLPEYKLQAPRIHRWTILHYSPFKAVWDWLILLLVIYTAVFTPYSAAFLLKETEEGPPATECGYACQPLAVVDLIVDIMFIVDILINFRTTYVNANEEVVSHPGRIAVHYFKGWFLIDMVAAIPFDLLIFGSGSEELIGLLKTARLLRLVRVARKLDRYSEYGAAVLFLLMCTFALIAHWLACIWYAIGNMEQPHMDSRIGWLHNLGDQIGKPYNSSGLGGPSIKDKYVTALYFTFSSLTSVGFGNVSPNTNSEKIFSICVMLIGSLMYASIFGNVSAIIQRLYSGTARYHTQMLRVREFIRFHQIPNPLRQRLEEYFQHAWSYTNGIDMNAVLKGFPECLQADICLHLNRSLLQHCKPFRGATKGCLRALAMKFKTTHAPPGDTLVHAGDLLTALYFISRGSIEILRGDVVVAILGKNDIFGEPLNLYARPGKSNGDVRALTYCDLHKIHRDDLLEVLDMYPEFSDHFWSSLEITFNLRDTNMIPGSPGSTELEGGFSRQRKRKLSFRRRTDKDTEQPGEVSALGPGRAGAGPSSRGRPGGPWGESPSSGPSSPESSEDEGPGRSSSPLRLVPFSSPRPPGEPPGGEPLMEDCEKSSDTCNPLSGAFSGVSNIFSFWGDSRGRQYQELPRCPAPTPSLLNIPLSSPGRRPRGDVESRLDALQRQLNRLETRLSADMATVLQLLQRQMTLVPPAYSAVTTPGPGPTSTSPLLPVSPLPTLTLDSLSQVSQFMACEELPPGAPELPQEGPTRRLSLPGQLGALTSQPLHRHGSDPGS

SMILES	MIC [1] [µg/mL]	IC50 [2] [µM]	logD at 10000 µM [3]	Papp B→A [4] [×10⁻⁶ cm/s]	Papp A→B [5] [×10⁻⁶ cm/s]	IC50 [6] [µM]	other results
N#Cc1ccc2ccc(=O)n(CCN3CCC(NCc4cc5c(cn4)OCCO5)CC3)c2c1	2 (≈ 4.49 µM)	1.05	0.7	38.3	1.9	–	IC50 (DNA gyrase subunit B): > 100 µM
CO[C@H]1/C=C/O[C@@]2(C)Oc3c(C)c(O)c4c(O)c(c(/C=N/N5CCN(C)CC5)c(O)c4c3C2=O)NC(=O)/C(C)=C\C=C\[C@H](C)[C@H](O)[C@@H](C)[C@@H](O)[C@@H](C)[C@H](OC(C)=O)[C@@H]1C [RIFAMPIN]	0.015 (≈ 0.0182 µM)	–	–	–	–	–	–
COc1ccc2ncc(=O)n(CCN3CCC(NCc4cnc(C)c(C#N)c4)CC3)c2n1	0.13 (≈ 0.3 µM)	–	1.65	–	–	13	–
Cc1ncc(CNC2CCN(CCn3c(=O)ccc4ccc(C#N)cc43)CC2)cc1C#N	0.06 (≈ 0.141 µM)	0.25	1.3	7.4	13.6	26	log10cfu [7]: 0.5; clearance [8]: 41 mL/min/kg; fT>MIC (Mus musculus [9]): 58%; bioavailability [10]: > 100%; fraction unbound [11]: 0.43; fAUC/MIC [12]: 159; IC50 (DNA gyrase subunit B): > 100 µM; Activity [13]: Active
COc1cnc2ccc(=O)n(CCN3CC[C@@H](NCc4ccc5c(n4)NC(=O)CO5)[C@@H](OC)C3)c2c1	0.13 (≈ 0.263 µM)	–	0.4	–	–	> 100	–
Cc1ncc(CNC2CCN(CCn3c(=O)ccc4c3ccc(=O)n4C)CC2)cc1C#N	> 32	–	-0.6	–	–	33	–
COc1ccc2c(ccc(=O)n2CCN2CCC(NCc3cnc(C)c(C#N)c3)CC2)n1	4 (≈ 9.25 µM)	–	–	–	–	10	–
COc1cc(C#N)c2ccc(=O)n(CCN3CCC(NCc4cnc(C)c(C#N)c4)CC3)c2c1	0.01 (≈ 0.0219 µM)	0.065	1.86	4.7	10	2.5	clearance [8]: 10 mL/min/kg; bioavailability [10]: 59%
COc1cnc2ccc(=O)n(CCN3CC[C@@H](NCc4cnc(C)c(C#N)c4)[C@@H](OC)C3)c2c1	0.06 (≈ 0.13 µM)	–	0.99	9.9	11.7	–	clearance [8]: 54 mL/min/kg; bioavailability [10]: 73%
Cc1nc(CNC2CCN(CCn3c(=O)ccc4ccc(C#N)cc43)CC2)ccc1C#N	> 16	> 100	1.1	9.1	17.1	5.3	IC50 (DNA gyrase subunit B): > 100 µM
N#Cc1ccc2ccc(=O)n(CCN3CCC(NCc4ccc5c(n4)NC(=O)CO5)CC3)c2c1	0.13 (≈ 0.284 µM)	0.11	0.4	12.6	2	–	clearance [8]: 187 mL/min/kg; Activity [14]: Active; MIC90 [15]: < 0.5 µg/mL; bioavailability [10]: 11%; IC50 (DNA gyrase subunit B): > 100 µM
COc1cnc2ccc(=O)n(CCN3CCC(NC(=O)c4cnc(C)c(C#N)c4)CC3)c2c1	0.13 (≈ 0.291 µM)	–	1.4	13	4.2	74	–
NNC(=O)c1ccncc1 [ISONIAZID]	0.06 (≈ 0.438 µM)	–	–	–	–	–	–
CC1COc2c(N3CCN(C)CC3)c(F)cc3c(=O)c(C(=O)O)cn1c23 (centres undefined) [OFLOXACIN]	0.5 (≈ 1.38 µM)	–	–	–	–	–	MIC90 [15]: > 8 µg/mL
Cc1ncc(CNC2CCN(CCn3c(=O)ccc4ncc(F)cc43)CC2)cc1C#N	0.25 (≈ 0.595 µM)	–	0.81	9.8	18	69	–
COc1ccc2ccc(=O)n(CCN3CCC(NCc4ccc5c(n4)NC(=O)CO5)CC3)c2n1	0.25 (≈ 0.538 µM)	0.15	0.8	25	1.1	21	IC50 (DNA gyrase subunit B): > 100 µM
O=C(O)c1cn(C2CC2)c2cc(N3CCNCC3)c(F)cc2c1=O [CIPROFLOXACIN]	0.25 (≈ 0.754 µM)	–	–	–	–	–	–
COc1cnc2ccc(=O)n(CCN3CCC(NCc4cnc(OC)c(C#N)c4)CC3)c2c1	0.06 (≈ 0.134 µM)	–	1.2	9	13	12	–
O=C1COc2ccc(CN[C@H]3CCN(CCn4c(=O)ccc5ncc(F)cc54)C[C@H]3F)nc2N1	0.13 (≈ 0.276 µM)	0.24	0.47	12.3	8.1	–	clearance [8]: 63 mL/min/kg; Activity [16]: Dose-dependent effect; Activity [17]: Active; log10cfu [18]: >3; bioavailability [10]: > 100%; fraction unbound [11]: 0.44; fAUC/MIC [19]: 175; Activity [20]: tde; fT>MIC (Mus musculus [21]): 58%
COc1cnc2ncc(=O)n(CCN3CCC(NCc4cnc(C)c(C#N)c4)CC3)c2c1	0.13 (≈ 0.3 µM)	–	0.38	–	–	> 100	–
Cc1ncc(CN[C@@H]2CCN(CCn3c(=O)ccc4ncc(F)cc43)C[C@@H]2F)cc1C#N	0.25 (≈ 0.57 µM)	–	0.92	15.4	17.7	–	clearance [8]: 30 mL/min/kg; bioavailability [10]: > 100%
COc1cnc2ccc(=O)n(CCN3CCC(NCc4cnc(C)c(C#N)n4)CC3)c2c1	0.5 (≈ 1.15 µM)	–	0.89	–	–	69	–
COc1cnc2ccc(=O)n(CCN3CC[C@@H](NCc4ccc5c(n4)NC(=O)CO5)[C@@H](F)C3)c2c1	0.03 (≈ 0.0622 µM)	–	0.64	10.8	4.1	–	–
COc1cnc2ccc(=O)n(CCN3CC[C@@H](NCc4cnc(C)c(C#N)c4)[C@@H](F)C3)c2c1	0.06 (≈ 0.133 µM)	0.25	1.29	7.4	13.6	90	clearance [8]: 42 mL/min/kg; LCK [22]: 1.3; bioavailability [10]: 52%
Cc1ncc(CN[C@@H]2CCN(CCn3c(=O)ccc4ccc(C#N)cc43)C[C@@H]2F)cc1C#N	0.25 (≈ 0.562 µM)	–	1.29	13	14.5	–	–
COc1c(N2C[C@@H]3CCCN[C@@H]3C2)c(F)cc2c(=O)c(C(=O)O)cn(C3CC3)c12 [MOXIFLOXACIN]	0.06 (≈ 0.149 µM)	–	–	–	–	–	LCK [22]: 2.3
